# Results as given in ChEMBL document CHEMBL1140440, “Simple but highly effective three-dimensional chemical-feature-based pharmacophore model for diketo acid derivatives as hepatitis C virus RNA-dependent RNA polymerase inhibitors” (J Med Chem, 2005).
# Target: RNA-directed RNA polymerase (Hepacivirus hominis, UniProt O39930)
# Assay: Inhibitory concentration against NS5B HCV polymerase using [alpha-32P]UTP as radioligand (30 degree C for 2 h, at pH 7.5 with Tris-HCl buffer)
# Procedure, shortened: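 Recombinant HCV RdRp (1 nM) in 20 mM Tris-HCl pH 7.5, 5 mM MgCl2, 1 mM DTT, 1 mM EDTA, RNase inhibitor, 50 µg/mL actinomycin D, 10 µg/mL RNA template, 0.5 mM ATP/CTP/GTP, [α-32P]UTP, limiting nucleotide 10 µM. 30 °C, 2 h; proteinase K stop, extraction, urea-PAGE, phosphorimaging. IC50s rescaled by a reference inhibitor's measured/literature IC50 ratio.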
# RNA-directed RNA polymerase, sequence (O39930 whole entry): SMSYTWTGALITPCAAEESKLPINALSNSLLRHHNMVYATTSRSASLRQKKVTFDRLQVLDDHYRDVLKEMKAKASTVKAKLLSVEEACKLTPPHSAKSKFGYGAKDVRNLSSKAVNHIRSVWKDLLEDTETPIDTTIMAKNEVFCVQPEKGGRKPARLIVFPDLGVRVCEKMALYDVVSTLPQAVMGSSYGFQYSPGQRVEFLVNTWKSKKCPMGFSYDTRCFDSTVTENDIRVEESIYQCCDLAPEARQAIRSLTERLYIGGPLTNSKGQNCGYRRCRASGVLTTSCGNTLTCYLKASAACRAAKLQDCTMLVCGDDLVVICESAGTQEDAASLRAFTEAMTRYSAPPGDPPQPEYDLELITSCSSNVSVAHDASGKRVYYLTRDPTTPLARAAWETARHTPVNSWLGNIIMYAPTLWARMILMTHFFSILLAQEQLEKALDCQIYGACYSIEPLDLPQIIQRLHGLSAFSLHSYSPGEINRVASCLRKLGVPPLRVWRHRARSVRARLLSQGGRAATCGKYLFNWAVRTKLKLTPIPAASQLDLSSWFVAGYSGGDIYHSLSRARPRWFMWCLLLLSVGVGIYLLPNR
row,Compound,IC50
1,O=C(O)C(=O)/C=C(\O)c1cccc(NC(=O)C(=O)O)c1,19 µM
2,O=C(O)C(=O)/C=C(\O)c1ccc(Cc2ccc(F)cc2)s1,65 µM
3,O=C(O)C(=O)/C=C(\O)c1cccc(Oc2ccccc2)c1,19 µM
4,Cn1cc(/C(O)=C/C(=O)C(=O)O)cc1Cc1cccc(F)c1,21 µM
5,O=C(O)C(=O)/C=C(\O)c1cccc(OCc2cccc(Oc3ccccc3)c2)c1,50 µM
6,Cc1ccc(/C(O)=C/C(=O)C(=O)O)o1,58 µM
7,O=C(O)C(=O)/C=C(\O)c1ccc(Cc2cccc(F)c2)s1,74 µM
8,COc1cccc(/C(O)=C/C(=O)C(=O)O)c1,40 µM
9,O=C(O)C(=O)/C=C(\O)c1ccc(Cc2ccccc2)s1,68 µM
10,O=C(O)C(=O)/C=C(\O)c1cnc2cc(Cl)ccc2c1O,26 µM
11,O=C(O)C(=O)/C=C(O)/C=C/c1cccn1Cc1cccc(F)c1,18 µM
12,O=C(O)C(=O)/C=C(\O)c1cccc(-c2ccccc2)c1,28 µM
13,Cc1sc(-c2ccccc2)cc1/C(O)=C/C(=O)C(=O)O,167 µM
14,Cc1cc(/C(O)=C/C(=O)C(=O)O)c(C)o1,14 µM
15,CCCCS(=O)(=O)N1CCCC(Cc2ccc(Cl)cc2)(/C(O)=C/C(=O)C(=O)O)C1 (stereo unspecified),81.4 µM
16,O=C(O)C(=O)/C=C(\O)c1ccc(Cc2cccc(Cl)c2)s1,82 µM
17,Cc1coc(C)c1/C(O)=C/C(=O)C(=O)O,48 µM
18,COc1ccc(Cn2cccc2/C=C/C(O)=C/C(=O)C(=O)O)cc1,16 µM
19,O=C(O)C(=O)/C=C(\O)c1cc2c(s1)-c1cc(F)ccc1OC2,27 µM

row,Compound,IC50
1,Cn1cc(C(=O)c2ccc(F)cc2)cc1/C=C/C(O)=C/C(=O)C(=O)O,16 µM
2,O=C(O)C(=O)/C=C(\O)c1ccco1,50 µM
3,O=C(O)C(=O)/C=C(\O)c1ccsc1Cc1ccc(F)cc1,18 µM
4,O=C(O)C(=O)/C=C(\O)c1ccc(-c2ccc(F)c(Cl)c2)o1,41 µM
5,O=C(O)C(=O)/C=C(\O)c1ccccc1OCc1ccccc1,44 µM
6,O=C(O)C(=O)/C=C(\O)c1cccn1Cc1cccc(F)c1,30 µM
7,O=C(O)C(=O)/C=C(\O)c1cc(I)cn1Cc1ccc(F)cc1,18 µM
8,O=C(O)C(=O)/C=C(\O)c1cccc(N2CCCC2)c1,84 µM
9,O=C(O)C(=O)/C=C(\O)c1cccc(NCc2ccccc2)c1,17 µM
10,O=C(O)C(=O)/C=C(\O)c1cccn1Cc1ccccc1,29 µM
11,O=C(O)C(=O)/C=C(O)/C=C/c1c[nH]c2ccc(Cl)cc12,18 µM
12,O=C(O)C(=O)/C=C(\O)c1ccsc1Cc1cccc(F)c1,80 µM
13,O=C(O)C(=O)/C=C(\O)c1cccn1Cc1ccccc1Cl,24 µM
14,O=C(O)C(=O)/C=C(\O)c1cccc(Cc2cc(Br)cc(Br)c2)c1,32 µM
15,O=C(O)C(=O)/C=C(\O)c1cccc(OCc2ccc(-c3ccccc3)cc2)c1,50 µM
16,O=C(O)C(=O)/C=C(\O)c1cccn1Cc1ccc(F)cc1,93 µM
17,Cc1ccccc1Cn1cccc1/C=C/C(O)=C/C(=O)C(=O)O,18 µM
18,Cc1ccc(Cn2cccc2/C=C/C(O)=C/C(=O)C(=O)O)cc1,28 µM

# Compounds with a lower IC50, results first:
row,IC50,Compound
1,13 µM,O=C(O)C(=O)/C=C(\O)c1cccn1Cc1ccc2ccccc2c1
2,13 µM,O=C(O)C(=O)/C=C(\O)c1cccn1Cc1ccc(O)cc1
3,13 µM,N#CCCCCn1cccc1/C(O)=C/C(=O)C(=O)O
4,12 µM,Cc1cccc(/C(O)=C/C(=O)C(=O)O)c1
5,9.9 µM,O=C(O)C(=O)/C=C(\O)c1sccc1Cc1cccc(F)c1
6,8.3 µM,O=C(O)C(=O)/C=C(\O)c1ccccc1Cc1ccc(F)cc1
7,8.2 µM,O=C(O)C(=O)/C=C(\O)c1ccc(N2CCCCC2)s1
8,8.2 µM,Cc1cc(C)c(/C(O)=C/C(=O)C(=O)O)s1
9,8 µM,O=C(O)C(=O)/C=C(\O)c1cccc(OCc2ccccc2)c1
10,7.6 µM,COc1cccc(Cn2cccc2/C(O)=C/C(=O)C(=O)O)c1
11,7.5 µM,O=C(O)C(=O)/C=C(\O)c1ccsc1Sc1cccc(Cl)c1
12,7.4 µM,O=C(O)C(=O)/C=C(\O)c1cccn1Cc1c(F)cccc1F
13,6.7 µM,O=C(O)C(=O)/C=C(\O)C12C[C@H]3C[C@@H](C1)C[C@@H](C2)C3
14,6.3 µM,N#Cc1ccccc1Cn1cccc1/C(O)=C/C(=O)C(=O)O
15,6 µM,O=C(O)C(=O)/C=C(\O)c1cccc(OCc2cc(-c3ccccc3)on2)c1
16,5.6 µM,O=C(O)C(=O)/C=C(\O)c1ccccc1
17,4.6 µM,N#Cc1cccc(Cn2ccc(/C(O)=C/C(=O)C(=O)O)c2)c1
18,4 µM,O=C(O)C(=O)/C=C(\O)c1ccsc1
19,2 µM,Cc1ccc(/C(O)=C/C(=O)C(=O)O)c(C)c1
20,1.4 µM,O=C(O)C(=O)/C=C(\O)c1cc(O)cc(OCc2ccccc2)c1
21,1 µM,O=C(O)C(=O)/C=C(\O)c1cccc(O)c1
22,0.95 µM,O=C(O)C(=O)/C=C(\O)c1cccc(OCc2ccsc2C(=O)O)c1
23,0.67 µM,O=C(O)C(=O)/C=C(\O)c1cccc(OCc2cccc3ccccc23)c1
24,0.38 µM,N#CCCCOc1ccccc1/C(O)=C/C(=O)C(=O)O
25,0.14 µM,O=C(O)C(=O)/C=C(\O)c1cccc(NS(=O)(=O)c2cc(Cl)cc(Cl)c2)c1
26,0.11 µM,N#CCCCOc1ccc(O)cc1/C(O)=C/C(=O)C(=O)O
27,0.1 µM,N#Cc1cccc(Cl)c1COc1cc(O)cc(/C(O)=C/C(=O)C(=O)O)c1
28,0.056 µM,N#Cc1cc(Cl)c(Cl)cc1COc1cccc(/C(O)=C/C(=O)C(=O)O)c1
29,0.049 µM,O=C(O)C(=O)/C=C(\O)c1cccc(NS(=O)(=O)c2cc(Cl)c(Cl)cc2Cl)c1
